# Calls of active or inactive are those of the source. The calls are words filed in the database; no cut-off is given here.
# Target: Cytochrome P450 3A4 (Homo sapiens, UniProt P08684)
# Assay: Inhibition of CYP3A4 in human liver microsomes in presence of NADPH
# Assay type: ADME, Microsome
# Settings: not given
# Sequence of Cytochrome P450 3A4 (P08684 whole entry): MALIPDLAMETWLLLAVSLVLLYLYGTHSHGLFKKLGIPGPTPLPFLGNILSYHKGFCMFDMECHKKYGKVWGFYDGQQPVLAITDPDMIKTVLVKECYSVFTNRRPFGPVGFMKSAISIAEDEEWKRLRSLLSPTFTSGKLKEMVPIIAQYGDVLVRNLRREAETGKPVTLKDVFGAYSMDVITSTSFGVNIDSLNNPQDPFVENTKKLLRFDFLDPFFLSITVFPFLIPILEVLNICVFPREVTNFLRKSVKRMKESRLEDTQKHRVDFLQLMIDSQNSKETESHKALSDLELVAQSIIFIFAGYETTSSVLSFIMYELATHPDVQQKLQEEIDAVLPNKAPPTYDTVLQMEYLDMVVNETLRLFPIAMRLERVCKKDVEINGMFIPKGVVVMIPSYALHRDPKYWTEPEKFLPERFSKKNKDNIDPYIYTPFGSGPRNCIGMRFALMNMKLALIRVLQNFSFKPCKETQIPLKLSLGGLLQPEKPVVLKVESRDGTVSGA
row,Structure (SMILES),IC50 [µM]
1,O=C(N1C[C@@H]2CN(c3ccccn3)C[C@@H]2C1)N1CCC2(CCCC2)C1,> 30
2,O=C(N1C[C@@H]2CN(c3ccccn3)C[C@@H]2C1)C12CC3CC(CC(C3)C1)C2,6.2
3,C[C@@H]1CN(c2cccnc2C#N)CCN1C(=O)C12CC3CC(CC(C3)C1)C2,7

# Target: T1, Metabotropic glutamate receptor 1 (Homo sapiens, UniProt Q13255)
# Assay: Negative allosteric modulation of human mGlu1 receptor expressed in HEK293A TREx cells assessed as calcium flux at 30 uM after 45 mins relative to glutamate
# Assay type: functional, cell-based
# Settings: HEK293-A
# Summary of the method: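 Tetracycline-induced HEK293A TREx cells expressing human mGlu1 were loaded with Fluo-4 for Ca2+ flux. Test compound was given at 30 μM. Response amplitude is expressed as a percentage of the maximal response to 100 μM glutamate, averaged over n ≥ 3.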
# Target sequence in this assay (Q13255 19-1194 limits assumed): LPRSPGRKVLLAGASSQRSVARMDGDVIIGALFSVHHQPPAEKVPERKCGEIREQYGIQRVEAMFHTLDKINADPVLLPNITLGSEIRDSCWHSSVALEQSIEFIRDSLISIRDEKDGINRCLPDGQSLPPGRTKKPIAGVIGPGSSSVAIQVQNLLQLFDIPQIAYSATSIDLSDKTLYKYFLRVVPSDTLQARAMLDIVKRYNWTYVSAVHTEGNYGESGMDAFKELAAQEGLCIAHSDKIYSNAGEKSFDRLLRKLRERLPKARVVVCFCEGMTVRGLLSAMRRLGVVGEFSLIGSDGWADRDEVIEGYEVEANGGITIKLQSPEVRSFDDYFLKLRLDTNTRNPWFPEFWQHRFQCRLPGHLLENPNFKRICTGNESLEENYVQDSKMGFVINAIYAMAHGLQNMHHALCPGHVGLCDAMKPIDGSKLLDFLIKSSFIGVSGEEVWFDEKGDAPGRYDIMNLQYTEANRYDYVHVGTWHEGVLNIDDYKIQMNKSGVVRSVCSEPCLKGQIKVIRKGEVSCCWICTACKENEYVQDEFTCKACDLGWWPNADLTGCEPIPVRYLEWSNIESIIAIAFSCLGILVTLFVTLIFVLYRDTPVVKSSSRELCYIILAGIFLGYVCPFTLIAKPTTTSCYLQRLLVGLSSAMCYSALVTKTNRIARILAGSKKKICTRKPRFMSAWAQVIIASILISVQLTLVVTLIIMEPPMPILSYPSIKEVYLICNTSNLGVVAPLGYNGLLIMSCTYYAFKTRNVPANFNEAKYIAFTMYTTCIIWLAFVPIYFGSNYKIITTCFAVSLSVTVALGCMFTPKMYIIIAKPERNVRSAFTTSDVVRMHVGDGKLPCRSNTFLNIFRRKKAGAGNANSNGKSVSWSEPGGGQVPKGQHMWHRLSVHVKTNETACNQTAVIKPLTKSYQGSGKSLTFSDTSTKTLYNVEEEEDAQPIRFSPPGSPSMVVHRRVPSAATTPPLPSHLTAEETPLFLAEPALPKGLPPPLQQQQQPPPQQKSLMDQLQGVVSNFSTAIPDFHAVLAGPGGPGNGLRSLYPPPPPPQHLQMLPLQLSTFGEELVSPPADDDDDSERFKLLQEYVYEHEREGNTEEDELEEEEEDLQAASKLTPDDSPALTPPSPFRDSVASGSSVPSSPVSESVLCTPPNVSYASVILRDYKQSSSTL
row,Structure (SMILES),%max [%]
1,O=C(N1CCC2(CCCCC2)CC1)N1C[C@@H]2CN(c3ccccn3)C[C@@H]2C1,1.5
2,O=C(N1C[C@@H]2CN(c3ccccn3)C[C@@H]2C1)N1CCC2(CCCC2)C1,-0.1
3,O=C(N1C[C@@H]2CN(c3ccncn3)C[C@@H]2C1)C12CC3CC(CC(C3)C1)C2,25.5
4,O=C(C1CCCCC1)N1C[C@@H]2CN(c3ccccn3)C[C@@H]2C1,57.7
5,N#Cc1ncccc1N1C[C@H]2CN(C(=O)C34CC5CC(CC(C5)C3)C4)C[C@H]2C1,1.3
6,O=C(N1CCCCCCC1)N1C[C@@H]2CN(c3ccccn3)C[C@@H]2C1,23.2
7,C[C@H]1CC[C@H](C(=O)N2C[C@H]3CN(c4ccccn4)C[C@H]3C2)CC1,37.9
8,N#Cc1ccncc1N1C[C@H]2CN(C(=O)C34CC5CC(CC(C5)C3)C4)C[C@H]2C1,0.1
9,O=C(N1C[C@@H]2CN(c3cnccn3)C[C@@H]2C1)C12CC3CC(CC(C3)C1)C2,-1.1
10,O=C(N1CCC2(CCCC2)CC1)N1C[C@@H]2CN(c3ccccn3)C[C@@H]2C1,0.7
11,CC(C)(C)[C@H]1CC[C@H](C(=O)N2C[C@H]3CN(c4ccccn4)C[C@H]3C2)CC1,29.2
12,CC1(C(=O)N2C[C@@H]3CN(c4ccccn4)C[C@@H]3C2)CCCCC1,9.3
13,O=C(C1CCCCCC1)N1C[C@@H]2CN(c3ccccn3)C[C@@H]2C1,36.5
14,O=C(N1C[C@@H]2CN(c3ccccn3)C[C@@H]2C1)C12CC3CC(CC(C3)C1)C2,2.2

# Target: Cytochrome P450 2C9 (Homo sapiens, UniProt P11712)
# Assay: Inhibition of CYP2C9 in human liver microsomes in presence of NADPH
# Assay type: ADME, Microsome
# Settings: not given
# Sequence of Cytochrome P450 2C9 (P11712 whole entry): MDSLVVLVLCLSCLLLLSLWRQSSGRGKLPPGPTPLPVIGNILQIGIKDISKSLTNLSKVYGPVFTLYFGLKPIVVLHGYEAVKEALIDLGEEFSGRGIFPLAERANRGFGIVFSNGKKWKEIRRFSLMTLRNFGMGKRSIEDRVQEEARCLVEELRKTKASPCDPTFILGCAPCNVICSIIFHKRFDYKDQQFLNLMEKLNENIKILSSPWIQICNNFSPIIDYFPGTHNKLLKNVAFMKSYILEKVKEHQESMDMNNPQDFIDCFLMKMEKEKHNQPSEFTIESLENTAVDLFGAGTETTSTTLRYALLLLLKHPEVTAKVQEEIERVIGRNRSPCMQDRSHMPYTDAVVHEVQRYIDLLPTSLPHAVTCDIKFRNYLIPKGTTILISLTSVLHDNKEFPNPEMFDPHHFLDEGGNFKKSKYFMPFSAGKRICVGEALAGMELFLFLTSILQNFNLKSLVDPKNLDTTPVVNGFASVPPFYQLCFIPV
row,Structure (SMILES),IC50 [µM]
1,O=C(N1C[C@@H]2CN(c3ccccn3)C[C@@H]2C1)N1CCC2(CCCC2)C1,> 30
2,O=C(N1C[C@@H]2CN(c3ccccn3)C[C@@H]2C1)C12CC3CC(CC(C3)C1)C2,> 30
3,C[C@@H]1CN(c2cccnc2C#N)CCN1C(=O)C12CC3CC(CC(C3)C1)C2,> 30

# Target: Metabotropic glutamate receptor 3 (Homo sapiens) (UniProt Q14832)
# Assay: Negative allosteric modulation of mGlu3 receptor (unknown origin) by cell based assay
# Settings: not given
# Summary of the method: (§1)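 Selectivity against other mGlu subtypes was tested in cell-based functional assays with compound at 10 μM.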
row,Structure (SMILES),Activity
1,O=C(N1C[C@@H]2CN(c3ccccn3)C[C@@H]2C1)N1CCC2(CCCC2)C1,inactive
2,O=C(N1C[C@@H]2CN(c3ccccn3)C[C@@H]2C1)C12CC3CC(CC(C3)C1)C2,inactive

# Target: Metabotropic glutamate receptor 5 (Rattus norvegicus, UniProt P31424)
# Assay: Negative allosteric modulation of mGlu5 receptor (unknown origin) by cell based assay
# Settings: not given
row,Structure (SMILES),IC50 [µM]
1,O=C(N1C[C@@H]2CN(c3ccccn3)C[C@@H]2C1)N1CCC2(CCCC2)C1,> 10
2,O=C(N1C[C@@H]2CN(c3ccccn3)C[C@@H]2C1)C12CC3CC(CC(C3)C1)C2,3.36

# Target: T2, Cytochrome P450 1A2 (Homo sapiens, UniProt P05177)
# T2 sequence (P05177 whole entry): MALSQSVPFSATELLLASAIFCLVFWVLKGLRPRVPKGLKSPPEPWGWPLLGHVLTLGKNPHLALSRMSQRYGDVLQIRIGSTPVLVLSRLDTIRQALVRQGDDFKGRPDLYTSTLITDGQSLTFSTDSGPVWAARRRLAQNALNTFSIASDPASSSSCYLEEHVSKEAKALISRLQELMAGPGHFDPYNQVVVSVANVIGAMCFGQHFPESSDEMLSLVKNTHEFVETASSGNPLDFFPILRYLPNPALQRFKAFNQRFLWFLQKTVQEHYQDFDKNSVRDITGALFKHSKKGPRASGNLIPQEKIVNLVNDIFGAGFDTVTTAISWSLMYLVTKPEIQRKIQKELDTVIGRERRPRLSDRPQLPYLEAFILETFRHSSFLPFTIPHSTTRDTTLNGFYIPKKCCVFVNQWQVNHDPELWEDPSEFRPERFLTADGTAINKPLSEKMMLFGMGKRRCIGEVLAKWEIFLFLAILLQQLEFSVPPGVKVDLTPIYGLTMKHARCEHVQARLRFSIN
# Assay: Inhibition of CYP1A2 in human liver microsomes in presence of NADPH
# Assay type: ADME, Microsome
# Settings: not given
row,Structure (SMILES),IC50 [µM]
1,O=C(N1C[C@@H]2CN(c3ccccn3)C[C@@H]2C1)N1CCC2(CCCC2)C1,> 30
2,O=C(N1C[C@@H]2CN(c3ccccn3)C[C@@H]2C1)C12CC3CC(CC(C3)C1)C2,> 30
3,C[C@@H]1CN(c2cccnc2C#N)CCN1C(=O)C12CC3CC(CC(C3)C1)C2,> 30

# Target: Metabotropic glutamate receptor 5 (Rattus norvegicus) (UniProt P31424)
# Assay: Negative allosteric modulation of rat mGlu5 receptor at 30 uM relative to glutamate
# Settings: not given
row,Structure (SMILES),%max [%]
1,O=C(N1C[C@@H]2CN(c3ccccn3)C[C@@H]2C1)C12CC3CC(CC(C3)C1)C2,1.1

# Test system: Brain
# Assay: Fraction unbound in rat brain
# Assay type: ADME, tissue-based
# Settings: not given
# Summary of the method: (§2)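 Unbound fraction was determined by equilibrium dialysis against rat plasma or rat brain homogenate.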
row,Structure (SMILES),Fu [%]
1,O=C(N1C[C@@H]2CN(c3ccccn3)C[C@@H]2C1)N1CCC2(CCCC2)C1,5.1
2,O=C(N1C[C@@H]2CN(c3ccccn3)C[C@@H]2C1)C12CC3CC(CC(C3)C1)C2,2.3

# Target: Kappa-type opioid receptor (Homo sapiens) (UniProt P41145)
# Assay: Binding affinity to human kappa opioid receptor by radioligand binding assay
# Settings: concentration not given here
# Summary of the method: (§3)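 Compound was screened at 10 μM in a commercial radioligand binding panel of 68 GPCRs, ion channels, kinases and transporters.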
row,Structure (SMILES),inhibition [%]
1,O=C(N1C[C@@H]2CN(c3ccccn3)C[C@@H]2C1)C12CC3CC(CC(C3)C1)C2,60

# Target: T1, Metabotropic glutamate receptor 1
# Assay: Negative allosteric modulation of human mGlu1 receptor expressed in HEK293A TREx cells assessed as calcium flux after 45 mins
# Assay type: functional, cell-based, HEK293-A
# Settings: not given
# Summary of the method: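 HEK293A TREx cells stably expressing human mGlu1 were induced overnight with 50 ng/mL tetracycline at 37 °C. Ten-point 1:3 compound series were added for 2.3 min, then an EC20 of glutamate, then an EC80 of glutamate 1.9 min later. Ca2+ flux was read for 1.7 min. Values are the average of n ≥ 3.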
# Target sequence in this assay (Q13255 whole entry): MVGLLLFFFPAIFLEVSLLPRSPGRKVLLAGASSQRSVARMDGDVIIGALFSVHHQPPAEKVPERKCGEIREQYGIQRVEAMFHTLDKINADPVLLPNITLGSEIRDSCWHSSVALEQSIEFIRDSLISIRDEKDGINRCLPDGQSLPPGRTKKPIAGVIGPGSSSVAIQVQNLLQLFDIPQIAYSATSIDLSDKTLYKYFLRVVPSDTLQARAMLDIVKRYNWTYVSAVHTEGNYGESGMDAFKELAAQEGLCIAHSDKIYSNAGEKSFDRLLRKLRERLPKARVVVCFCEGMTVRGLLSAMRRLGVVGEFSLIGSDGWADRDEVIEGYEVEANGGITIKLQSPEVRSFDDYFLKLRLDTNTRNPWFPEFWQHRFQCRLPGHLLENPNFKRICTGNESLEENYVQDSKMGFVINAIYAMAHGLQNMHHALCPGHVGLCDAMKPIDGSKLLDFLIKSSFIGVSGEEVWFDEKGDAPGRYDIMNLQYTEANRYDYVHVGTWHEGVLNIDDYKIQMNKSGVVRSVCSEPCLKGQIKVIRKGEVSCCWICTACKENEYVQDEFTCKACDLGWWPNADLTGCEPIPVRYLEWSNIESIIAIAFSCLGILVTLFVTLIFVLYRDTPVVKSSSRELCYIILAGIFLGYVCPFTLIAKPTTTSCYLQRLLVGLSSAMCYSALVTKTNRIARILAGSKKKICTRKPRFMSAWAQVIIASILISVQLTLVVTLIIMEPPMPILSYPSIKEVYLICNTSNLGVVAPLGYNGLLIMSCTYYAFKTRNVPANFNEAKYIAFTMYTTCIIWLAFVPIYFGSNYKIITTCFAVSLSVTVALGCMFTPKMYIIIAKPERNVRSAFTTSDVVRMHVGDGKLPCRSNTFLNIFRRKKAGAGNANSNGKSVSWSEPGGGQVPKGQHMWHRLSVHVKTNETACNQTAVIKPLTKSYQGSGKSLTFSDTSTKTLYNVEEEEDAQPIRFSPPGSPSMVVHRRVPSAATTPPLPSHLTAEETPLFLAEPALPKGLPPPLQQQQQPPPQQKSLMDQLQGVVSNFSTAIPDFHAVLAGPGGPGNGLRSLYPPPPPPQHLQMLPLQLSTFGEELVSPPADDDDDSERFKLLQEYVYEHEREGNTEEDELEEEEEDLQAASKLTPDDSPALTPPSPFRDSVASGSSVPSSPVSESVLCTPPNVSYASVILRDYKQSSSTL
row,Structure (SMILES),IC50 [µM]
1,O=C(N1CCC2(CCCCC2)CC1)N1C[C@@H]2CN(c3ccccn3)C[C@@H]2C1,0.364
2,O=C(N1C[C@@H]2CN(c3ccccn3)C[C@@H]2C1)N1CCC2(CCCC2)C1,0.297
3,O=C(N1C[C@@H]2CN(c3ccncn3)C[C@@H]2C1)C12CC3CC(CC(C3)C1)C2,> 10
4,O=C(C1CCCCC1)N1C[C@@H]2CN(c3ccccn3)C[C@@H]2C1,> 10
5,N#Cc1ncccc1N1C[C@H]2CN(C(=O)C34CC5CC(CC(C5)C3)C4)C[C@H]2C1,0.553
6,O=C(N1CCCCCCC1)N1C[C@@H]2CN(c3ccccn3)C[C@@H]2C1,> 10
7,C[C@H]1CC[C@H](C(=O)N2C[C@H]3CN(c4ccccn4)C[C@H]3C2)CC1,> 10
8,N#Cc1ccncc1N1C[C@H]2CN(C(=O)C34CC5CC(CC(C5)C3)C4)C[C@H]2C1,0.833
9,O=C(N1C[C@@H]2CN(c3cnccn3)C[C@@H]2C1)C12CC3CC(CC(C3)C1)C2,0.669
10,O=C(N1CCC2(CCCC2)CC1)N1C[C@@H]2CN(c3ccccn3)C[C@@H]2C1,0.769
11,CC(C)(C)[C@H]1CC[C@H](C(=O)N2C[C@H]3CN(c4ccccn4)C[C@H]3C2)CC1,> 10
12,CC1(C(=O)N2C[C@@H]3CN(c4ccccn4)C[C@@H]3C2)CCCCC1,5.14
13,O=C(C1CCCCCC1)N1C[C@@H]2CN(c3ccccn3)C[C@@H]2C1,> 10
14,O=C(N1C[C@@H]2CN(c3ccccn3)C[C@@H]2C1)C12CC3CC(CC(C3)C1)C2,0.085

# Species: Rattus norvegicus
# Assay: Binding affinity to rat sodium channel site 2 by radioligand binding assay
# Settings: concentration not given here
# Summary of the method: as §3
row,Structure (SMILES),inhibition [%]
1,O=C(N1C[C@@H]2CN(c3ccccn3)C[C@@H]2C1)C12CC3CC(CC(C3)C1)C2,52

# Target: Metabotropic glutamate receptor 6 (Homo sapiens) (UniProt O15303)
# Assay: Negative allosteric modulation of mGlu6 receptor (unknown origin) by cell based assay
# Settings: not given
# Summary of the method: as §1
row,Structure (SMILES),Activity
1,O=C(N1C[C@@H]2CN(c3ccccn3)C[C@@H]2C1)N1CCC2(CCCC2)C1,Active

# Target: Metabotropic glutamate receptor 2 (Homo sapiens) (UniProt Q14416)
# Assay: Negative allosteric modulation of mGlu2 receptor (unknown origin) by cell based assay
# Settings: not given
# Summary of the method: as §1
row,Structure (SMILES),Activity
1,O=C(N1C[C@@H]2CN(c3ccccn3)C[C@@H]2C1)N1CCC2(CCCC2)C1,inactive
2,O=C(N1C[C@@H]2CN(c3ccccn3)C[C@@H]2C1)C12CC3CC(CC(C3)C1)C2,inactive

# Target: Cytochrome P450 2D6 (Homo sapiens, UniProt P10635)
# Assay: Inhibition of CYP2D6 in human liver microsomes in presence of NADPH
# Assay type: ADME, Microsome
# Settings: not given
# Sequence of Cytochrome P450 2D6 (P10635 whole entry): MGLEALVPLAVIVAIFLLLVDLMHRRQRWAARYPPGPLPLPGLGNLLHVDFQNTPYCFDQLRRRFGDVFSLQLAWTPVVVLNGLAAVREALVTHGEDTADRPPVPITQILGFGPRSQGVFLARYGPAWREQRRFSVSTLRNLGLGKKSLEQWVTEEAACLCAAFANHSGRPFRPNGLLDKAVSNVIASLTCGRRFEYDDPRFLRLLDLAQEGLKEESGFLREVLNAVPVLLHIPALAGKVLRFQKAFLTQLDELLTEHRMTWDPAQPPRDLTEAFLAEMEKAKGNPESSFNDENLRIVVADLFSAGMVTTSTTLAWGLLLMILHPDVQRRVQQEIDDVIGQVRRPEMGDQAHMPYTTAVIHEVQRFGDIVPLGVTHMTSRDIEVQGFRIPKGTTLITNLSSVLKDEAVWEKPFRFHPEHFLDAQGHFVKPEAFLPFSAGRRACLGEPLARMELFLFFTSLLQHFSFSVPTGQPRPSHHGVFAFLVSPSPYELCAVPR
row,Structure (SMILES),IC50 [µM]
1,O=C(N1C[C@@H]2CN(c3ccccn3)C[C@@H]2C1)N1CCC2(CCCC2)C1,> 30
2,O=C(N1C[C@@H]2CN(c3ccccn3)C[C@@H]2C1)C12CC3CC(CC(C3)C1)C2,24.3
3,C[C@@H]1CN(c2cccnc2C#N)CCN1C(=O)C12CC3CC(CC(C3)C1)C2,12.4

# Target: Sigma non-opioid intracellular receptor 1 (Homo sapiens) (UniProt Q99720)
# Assay: Binding affinity to human sigma1 receptor by radioligand binding assay
# Settings: concentration not given here
# Summary of the method: as §3
# Sequence of Sigma non-opioid intracellular receptor 1 (Homo sapiens) (Q99720 whole entry): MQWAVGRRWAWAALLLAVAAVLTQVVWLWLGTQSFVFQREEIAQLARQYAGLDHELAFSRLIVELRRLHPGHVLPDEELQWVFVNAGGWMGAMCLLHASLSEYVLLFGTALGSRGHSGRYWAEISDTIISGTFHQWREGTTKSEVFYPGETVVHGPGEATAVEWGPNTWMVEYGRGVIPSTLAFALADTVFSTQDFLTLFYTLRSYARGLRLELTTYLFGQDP
row,Structure (SMILES),inhibition [%]
1,O=C(N1C[C@@H]2CN(c3ccccn3)C[C@@H]2C1)C12CC3CC(CC(C3)C1)C2,95

# Target: Metabotropic glutamate receptor 8 (Homo sapiens) (UniProt O00222)
# Assay: Negative allosteric modulation of mGlu8 receptor (unknown origin) by cell based assay
# Settings: not given
# Summary of the method: as §1
row,Structure (SMILES),Activity
1,O=C(N1C[C@@H]2CN(c3ccccn3)C[C@@H]2C1)N1CCC2(CCCC2)C1,Active

# Target: T3, 5-hydroxytryptamine receptor 3A (Homo sapiens) (UniProt P46098)
# T3 sequence (whole entry): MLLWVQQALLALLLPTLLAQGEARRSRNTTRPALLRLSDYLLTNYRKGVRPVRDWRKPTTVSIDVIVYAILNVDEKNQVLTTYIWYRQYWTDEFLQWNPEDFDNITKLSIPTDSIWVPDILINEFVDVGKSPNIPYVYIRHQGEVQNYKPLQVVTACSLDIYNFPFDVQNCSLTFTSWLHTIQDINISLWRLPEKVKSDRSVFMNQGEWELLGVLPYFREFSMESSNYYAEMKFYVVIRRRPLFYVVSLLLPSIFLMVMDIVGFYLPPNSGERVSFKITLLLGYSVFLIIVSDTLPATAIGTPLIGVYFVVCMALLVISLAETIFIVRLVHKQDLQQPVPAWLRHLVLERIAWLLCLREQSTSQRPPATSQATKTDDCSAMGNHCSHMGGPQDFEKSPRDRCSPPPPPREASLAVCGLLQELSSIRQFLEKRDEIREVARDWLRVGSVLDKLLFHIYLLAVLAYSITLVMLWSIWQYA
# Assay: Binding affinity to human 5HT3 receptor by radioligand binding assay
# Settings: concentration not given here
# Summary of the method: as §3
row,Structure (SMILES),inhibition [%]
1,O=C(N1C[C@@H]2CN(c3ccccn3)C[C@@H]2C1)C12CC3CC(CC(C3)C1)C2,90

# Target: Metabotropic glutamate receptor 4 (Homo sapiens) (UniProt Q14833)
# Assay: Negative allosteric modulation of mGlu4 receptor (unknown origin) by cell based assay
# Settings: not given
# Summary of the method: as §1
# Sequence of Metabotropic glutamate receptor 4 (Homo sapiens) (Q14833 whole entry): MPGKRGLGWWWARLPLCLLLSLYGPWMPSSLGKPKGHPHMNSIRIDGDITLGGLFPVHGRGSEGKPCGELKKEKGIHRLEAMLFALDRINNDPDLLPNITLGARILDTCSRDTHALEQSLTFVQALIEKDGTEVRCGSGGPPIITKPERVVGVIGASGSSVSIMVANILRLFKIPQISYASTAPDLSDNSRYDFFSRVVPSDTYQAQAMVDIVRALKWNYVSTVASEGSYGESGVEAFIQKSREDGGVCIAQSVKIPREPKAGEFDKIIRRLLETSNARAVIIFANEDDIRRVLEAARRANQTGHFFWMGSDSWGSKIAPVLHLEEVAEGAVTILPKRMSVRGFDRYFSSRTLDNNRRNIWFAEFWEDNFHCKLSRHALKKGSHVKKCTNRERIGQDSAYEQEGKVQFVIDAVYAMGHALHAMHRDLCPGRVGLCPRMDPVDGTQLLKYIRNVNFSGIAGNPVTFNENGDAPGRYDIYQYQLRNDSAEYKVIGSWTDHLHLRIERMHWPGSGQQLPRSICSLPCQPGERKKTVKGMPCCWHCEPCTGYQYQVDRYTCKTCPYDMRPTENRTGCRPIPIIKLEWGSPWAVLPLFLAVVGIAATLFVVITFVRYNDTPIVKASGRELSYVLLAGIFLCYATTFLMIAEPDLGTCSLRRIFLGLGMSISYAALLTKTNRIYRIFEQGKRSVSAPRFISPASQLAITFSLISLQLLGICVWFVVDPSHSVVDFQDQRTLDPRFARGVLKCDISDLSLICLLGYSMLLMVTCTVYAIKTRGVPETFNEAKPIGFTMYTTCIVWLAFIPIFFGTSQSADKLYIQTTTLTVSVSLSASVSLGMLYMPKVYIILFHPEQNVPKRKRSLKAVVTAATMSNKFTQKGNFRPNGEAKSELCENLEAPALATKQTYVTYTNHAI
row,Structure (SMILES),Activity
1,O=C(N1C[C@@H]2CN(c3ccccn3)C[C@@H]2C1)N1CCC2(CCCC2)C1,inactive
2,O=C(N1C[C@@H]2CN(c3ccccn3)C[C@@H]2C1)C12CC3CC(CC(C3)C1)C2,inactive

# Test system: Plasma
# Assay: Fraction unbound in rat plasma
# Assay type: ADME, cell-free
# Settings: not given
# Summary of the method: as §2
row,Structure (SMILES),Fu [%]
1,O=C(N1CCC2(CCCCC2)CC1)N1C[C@@H]2CN(c3ccccn3)C[C@@H]2C1,1.5
2,O=C(N1C[C@@H]2CN(c3ccccn3)C[C@@H]2C1)N1CCC2(CCCC2)C1,9
3,N#Cc1ncccc1N1C[C@H]2CN(C(=O)C34CC5CC(CC(C5)C3)C4)C[C@H]2C1,4.5
4,O=C(N1C[C@@H]2CN(c3cnccn3)C[C@@H]2C1)C12CC3CC(CC(C3)C1)C2,10.3
5,O=C(N1C[C@@H]2CN(c3ccccn3)C[C@@H]2C1)C12CC3CC(CC(C3)C1)C2,2.9

# From ChEMBL document CHEMBL2417457, “Octahydropyrrolo[3,4-c]pyrrole negative allosteric modulators of mGlu1” (Bioorg Med Chem Lett, 2013)
